Results: ChEMBL document CHEMBL3351764, “Design, synthesis and biological activity of flavonoid derivatives as selective agonists for neuromedin U 2 receptor” (Bioorg Med Chem, 2014)
Calls of active or inactive are those of the source. The rule behind the calls is not given here.

Assays:
[1] = molecular target: Melanocortin receptor 3 (Mus musculus) (UniProt P33033); experiment: Agonist activity at mouse MC3 receptor at 100 uM to 5 mM
[2] = molecular target: Melanocyte-stimulating hormone receptor (Homo sapiens) (UniProt Q01726); experiment: Agonist activity at human MC1 receptor at 100 uM to 5 mM
Sequence of Melanocyte-stimulating hormone receptor (Homo sapiens) (Q01726 whole entry, looked up): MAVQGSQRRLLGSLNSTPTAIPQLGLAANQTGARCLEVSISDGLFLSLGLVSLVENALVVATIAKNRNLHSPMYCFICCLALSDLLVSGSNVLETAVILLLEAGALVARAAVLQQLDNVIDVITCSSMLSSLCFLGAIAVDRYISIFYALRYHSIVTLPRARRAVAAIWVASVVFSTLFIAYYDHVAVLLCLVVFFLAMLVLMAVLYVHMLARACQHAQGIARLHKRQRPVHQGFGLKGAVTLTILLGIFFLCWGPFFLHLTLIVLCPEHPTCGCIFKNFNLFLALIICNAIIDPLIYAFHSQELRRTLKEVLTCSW

[3] = molecular target: T1, Neuromedin-U receptor 1 (Homo sapiens) (UniProt Q9HB89); experiment: Agonist activity at human NMU1 receptor at 100 uM to 5 mM
T1 sequence (whole entry): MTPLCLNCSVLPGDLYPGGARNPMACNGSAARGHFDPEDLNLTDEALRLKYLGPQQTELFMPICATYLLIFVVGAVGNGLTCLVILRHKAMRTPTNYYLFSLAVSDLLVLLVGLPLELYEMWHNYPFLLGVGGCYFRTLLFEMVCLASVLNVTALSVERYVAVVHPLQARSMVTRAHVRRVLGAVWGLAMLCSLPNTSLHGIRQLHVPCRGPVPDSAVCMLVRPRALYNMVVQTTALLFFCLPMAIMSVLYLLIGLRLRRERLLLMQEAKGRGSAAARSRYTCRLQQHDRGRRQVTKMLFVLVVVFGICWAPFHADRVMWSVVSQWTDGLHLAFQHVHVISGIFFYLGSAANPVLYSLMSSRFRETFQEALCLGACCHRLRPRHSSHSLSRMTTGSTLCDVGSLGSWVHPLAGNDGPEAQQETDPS

[4] = molecular target: Neuromedin-U receptor 2 (Homo sapiens, UniProt Q9GZQ4); experiment: Agonist activity at human NMU2R transfected in HEK293 cells after 7 hrs by luciferase reporter gene assay; assay type: cell-based
Sequence of Neuromedin-U receptor 2 (Q9GZQ4 whole entry): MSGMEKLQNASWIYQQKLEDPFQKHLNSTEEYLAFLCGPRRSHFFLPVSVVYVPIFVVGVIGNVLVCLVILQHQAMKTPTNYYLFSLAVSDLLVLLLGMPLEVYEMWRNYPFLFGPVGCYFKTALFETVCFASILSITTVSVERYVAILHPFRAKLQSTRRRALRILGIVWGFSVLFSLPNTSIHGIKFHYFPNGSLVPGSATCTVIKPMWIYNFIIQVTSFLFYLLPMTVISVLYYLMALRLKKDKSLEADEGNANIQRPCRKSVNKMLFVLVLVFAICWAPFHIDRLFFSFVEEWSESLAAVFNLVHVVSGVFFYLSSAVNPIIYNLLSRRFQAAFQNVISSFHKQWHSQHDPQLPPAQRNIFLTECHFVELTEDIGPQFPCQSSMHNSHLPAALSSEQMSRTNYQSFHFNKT
Procedure, shortened: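 HEK-293 cells were stably co-transfected with a reporter gene construct and human NMU2R cDNA in pcDNA3.1(+), maintained under G418 selection at 37 °C in 5% CO2, then seeded and incubated overnight. Compounds were added at various concentrations for 7 h at 37 °C, followed by Bright-Glo luciferase read-out. Forskolin and NMU served as positive controls. EC50 was fitted by four-parameter logistic regression; means ± SEM of three independent experiments.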

[5] = molecular target: Adenosine receptor A2a (Homo sapiens) (UniProt P29274); experiment: Agonist activity at human A2a receptor at 100 uM to 5 mM
Sequence of Adenosine receptor A2a (Homo sapiens) (P29274 whole entry): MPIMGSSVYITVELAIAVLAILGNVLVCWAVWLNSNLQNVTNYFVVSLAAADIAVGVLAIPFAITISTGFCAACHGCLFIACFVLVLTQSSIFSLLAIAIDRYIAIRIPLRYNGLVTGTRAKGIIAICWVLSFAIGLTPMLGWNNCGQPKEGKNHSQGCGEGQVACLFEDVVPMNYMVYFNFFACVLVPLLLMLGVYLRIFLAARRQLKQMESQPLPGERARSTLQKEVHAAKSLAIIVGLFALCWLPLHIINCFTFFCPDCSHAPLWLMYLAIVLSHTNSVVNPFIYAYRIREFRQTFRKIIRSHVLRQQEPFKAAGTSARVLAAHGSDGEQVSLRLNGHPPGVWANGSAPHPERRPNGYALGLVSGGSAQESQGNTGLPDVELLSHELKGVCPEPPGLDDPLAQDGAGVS

[6] = molecular target: D(1A) dopamine receptor (Homo sapiens) (UniProt P21728); experiment: Agonist activity at human D1 receptor at 100 uM to 5 mM
Sequence of D(1A) dopamine receptor (Homo sapiens) (P21728 whole entry): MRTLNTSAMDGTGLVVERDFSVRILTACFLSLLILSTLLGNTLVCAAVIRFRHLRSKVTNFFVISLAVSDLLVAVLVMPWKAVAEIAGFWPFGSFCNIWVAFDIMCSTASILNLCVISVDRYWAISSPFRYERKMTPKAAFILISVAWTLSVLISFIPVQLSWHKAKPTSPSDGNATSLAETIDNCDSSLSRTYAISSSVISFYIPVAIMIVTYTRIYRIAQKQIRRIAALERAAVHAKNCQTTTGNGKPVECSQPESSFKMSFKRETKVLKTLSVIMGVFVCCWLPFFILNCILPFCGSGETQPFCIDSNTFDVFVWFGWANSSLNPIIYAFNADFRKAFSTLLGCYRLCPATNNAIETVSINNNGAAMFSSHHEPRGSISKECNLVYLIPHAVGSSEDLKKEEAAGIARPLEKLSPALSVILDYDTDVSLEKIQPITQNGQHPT

[7] = molecular target: Melanocortin receptor 4 (Homo sapiens) (UniProt P32245); experiment: Agonist activity at human MC4 receptor at 100 uM to 5 mM
Sequence of Melanocortin receptor 4 (Homo sapiens) (P32245 whole entry): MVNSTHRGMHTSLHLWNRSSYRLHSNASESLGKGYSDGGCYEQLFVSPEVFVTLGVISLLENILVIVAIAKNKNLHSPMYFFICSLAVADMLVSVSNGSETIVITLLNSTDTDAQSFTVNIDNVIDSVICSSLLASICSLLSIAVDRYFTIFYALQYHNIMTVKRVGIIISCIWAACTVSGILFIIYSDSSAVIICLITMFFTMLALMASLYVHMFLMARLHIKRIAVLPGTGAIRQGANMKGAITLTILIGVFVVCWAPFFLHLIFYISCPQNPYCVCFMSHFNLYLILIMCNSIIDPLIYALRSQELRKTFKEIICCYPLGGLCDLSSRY

[8] = molecular target: T2, Muscarinic acetylcholine receptor M1 (Homo sapiens) (UniProt P11229); experiment: Agonist activity at human M1 receptor at 100 uM to 5 mM
T2 sequence (whole entry): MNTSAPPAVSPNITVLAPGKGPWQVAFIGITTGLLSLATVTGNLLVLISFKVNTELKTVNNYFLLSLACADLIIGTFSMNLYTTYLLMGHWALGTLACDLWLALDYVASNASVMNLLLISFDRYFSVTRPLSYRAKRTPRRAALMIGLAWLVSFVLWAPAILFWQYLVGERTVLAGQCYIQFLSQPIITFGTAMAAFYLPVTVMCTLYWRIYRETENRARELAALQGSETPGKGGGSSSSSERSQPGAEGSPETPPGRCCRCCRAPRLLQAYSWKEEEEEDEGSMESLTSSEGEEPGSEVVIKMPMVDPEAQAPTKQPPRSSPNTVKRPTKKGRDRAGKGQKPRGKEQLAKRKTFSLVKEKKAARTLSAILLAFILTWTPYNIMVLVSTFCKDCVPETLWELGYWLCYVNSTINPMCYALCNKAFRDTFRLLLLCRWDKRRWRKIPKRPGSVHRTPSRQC

[9] = molecular target: T3, Orexin receptor type 2 (Homo sapiens) (UniProt O43614); experiment: Agonist activity at human orexin 2 receptor at 100 uM to 5 mM
T3 sequence (whole entry): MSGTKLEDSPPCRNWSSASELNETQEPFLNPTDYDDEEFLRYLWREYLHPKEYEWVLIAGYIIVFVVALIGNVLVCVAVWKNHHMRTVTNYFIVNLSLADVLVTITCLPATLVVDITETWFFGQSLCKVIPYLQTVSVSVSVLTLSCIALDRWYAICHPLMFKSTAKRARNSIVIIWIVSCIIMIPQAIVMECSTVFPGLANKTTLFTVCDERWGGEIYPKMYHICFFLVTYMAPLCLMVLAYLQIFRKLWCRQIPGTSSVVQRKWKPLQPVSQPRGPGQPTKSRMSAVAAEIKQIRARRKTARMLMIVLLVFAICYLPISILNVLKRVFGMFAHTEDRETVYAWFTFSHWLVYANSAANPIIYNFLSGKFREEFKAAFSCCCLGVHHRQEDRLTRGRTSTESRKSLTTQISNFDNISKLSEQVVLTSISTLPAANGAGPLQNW

[10] = molecular target: T4, C5a anaphylatoxin chemotactic receptor 1 (Homo sapiens) (UniProt P21730); experiment: Agonist activity at human C5a receptor at 100 uM to 5 mM
T4 sequence (whole entry): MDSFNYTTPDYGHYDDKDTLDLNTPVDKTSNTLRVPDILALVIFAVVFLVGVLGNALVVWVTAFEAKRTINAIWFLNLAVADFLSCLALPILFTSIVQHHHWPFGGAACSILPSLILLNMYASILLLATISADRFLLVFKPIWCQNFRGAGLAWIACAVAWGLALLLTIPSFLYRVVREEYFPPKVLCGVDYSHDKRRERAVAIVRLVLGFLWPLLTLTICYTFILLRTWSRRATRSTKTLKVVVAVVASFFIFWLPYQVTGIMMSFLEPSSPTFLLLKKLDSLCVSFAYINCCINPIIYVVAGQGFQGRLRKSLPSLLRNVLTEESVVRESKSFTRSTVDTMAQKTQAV

[11] = molecular target: Melanocortin receptor 3 (Homo sapiens) (UniProt P41968); experiment: Agonist activity at human MC3 receptor at 100 uM to 5 mM
Sequence of Melanocortin receptor 3 (Homo sapiens) (P41968 whole entry): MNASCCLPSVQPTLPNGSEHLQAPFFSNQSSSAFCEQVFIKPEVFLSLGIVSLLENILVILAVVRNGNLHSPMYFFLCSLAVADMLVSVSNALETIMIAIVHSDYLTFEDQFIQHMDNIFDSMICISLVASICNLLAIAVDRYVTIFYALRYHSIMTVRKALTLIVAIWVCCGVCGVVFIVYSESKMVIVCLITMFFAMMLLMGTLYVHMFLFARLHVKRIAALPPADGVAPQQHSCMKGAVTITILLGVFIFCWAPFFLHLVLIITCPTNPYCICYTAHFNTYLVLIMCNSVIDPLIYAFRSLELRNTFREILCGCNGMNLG

[12] = molecular target: T5, Adenosine receptor A1 (Homo sapiens) (UniProt P30542); experiment: Agonist activity at human A1 receptor at 100 uM to 5 mM
T5 sequence (whole entry): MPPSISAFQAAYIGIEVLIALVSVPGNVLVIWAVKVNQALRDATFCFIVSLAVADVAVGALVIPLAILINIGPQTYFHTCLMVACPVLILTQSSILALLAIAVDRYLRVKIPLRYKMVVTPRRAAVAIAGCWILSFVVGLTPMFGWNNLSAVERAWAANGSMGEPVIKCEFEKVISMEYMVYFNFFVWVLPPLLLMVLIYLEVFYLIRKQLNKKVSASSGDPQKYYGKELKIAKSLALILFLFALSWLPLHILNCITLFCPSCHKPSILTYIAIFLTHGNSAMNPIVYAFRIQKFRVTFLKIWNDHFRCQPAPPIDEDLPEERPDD

[13] = molecular target: Melanocyte-stimulating hormone receptor (Mus musculus) (UniProt Q01727); experiment: Agonist activity at mouse MC1 receptor at 100 uM to 5 mM
Sequence of Melanocyte-stimulating hormone receptor (Mus musculus) (Q01727 whole entry, looked up): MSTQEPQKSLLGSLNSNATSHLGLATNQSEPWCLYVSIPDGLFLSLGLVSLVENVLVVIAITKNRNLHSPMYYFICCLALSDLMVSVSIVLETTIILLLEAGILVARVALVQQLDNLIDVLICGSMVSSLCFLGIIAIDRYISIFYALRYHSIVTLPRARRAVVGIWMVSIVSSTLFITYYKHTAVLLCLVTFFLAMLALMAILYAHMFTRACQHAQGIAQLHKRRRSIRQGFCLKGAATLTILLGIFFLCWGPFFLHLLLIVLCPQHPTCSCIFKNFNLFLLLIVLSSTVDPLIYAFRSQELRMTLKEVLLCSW

[14] = molecular target: Glucagon receptor (Homo sapiens) (UniProt P47871); experiment: Agonist activity at human Glu receptor at 100 uM to 5 mM
Sequence of Glucagon receptor (Homo sapiens) (P47871 whole entry): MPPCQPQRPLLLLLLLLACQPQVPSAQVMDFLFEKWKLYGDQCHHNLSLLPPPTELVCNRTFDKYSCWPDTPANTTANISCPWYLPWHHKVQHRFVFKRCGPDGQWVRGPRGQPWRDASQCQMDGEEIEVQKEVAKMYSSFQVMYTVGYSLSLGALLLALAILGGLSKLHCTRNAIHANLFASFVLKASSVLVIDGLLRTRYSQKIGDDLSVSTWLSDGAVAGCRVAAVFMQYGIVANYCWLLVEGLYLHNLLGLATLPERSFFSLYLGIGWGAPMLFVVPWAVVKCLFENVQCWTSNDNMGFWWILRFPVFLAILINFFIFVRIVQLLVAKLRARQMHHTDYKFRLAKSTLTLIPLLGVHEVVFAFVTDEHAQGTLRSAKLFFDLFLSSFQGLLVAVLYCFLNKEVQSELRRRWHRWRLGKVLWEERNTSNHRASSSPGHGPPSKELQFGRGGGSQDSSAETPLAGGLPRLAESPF

Sequence of Melanocortin receptor 3 (Mus musculus) (P33033 whole entry): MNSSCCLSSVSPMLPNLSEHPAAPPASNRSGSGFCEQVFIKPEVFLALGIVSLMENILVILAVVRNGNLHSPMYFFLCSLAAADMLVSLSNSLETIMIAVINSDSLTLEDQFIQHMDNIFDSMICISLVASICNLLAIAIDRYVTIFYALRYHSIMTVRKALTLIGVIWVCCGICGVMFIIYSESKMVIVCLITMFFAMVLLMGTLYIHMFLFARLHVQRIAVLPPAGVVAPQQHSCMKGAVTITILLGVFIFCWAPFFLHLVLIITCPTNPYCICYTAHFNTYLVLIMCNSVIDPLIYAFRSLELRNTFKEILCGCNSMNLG

| Structure (SMILES) | Activity [1] | Activity [2] | Activity [3] | EC50 ([4]; hek293) | Activity [5] | Activity [6] | Activity [7] | Activity [8] | Activity [9] | Activity [11] | Activity [12] | Activity [13] | Activity [14] | EC50 ([4]; read-out: EC50) [µM] | Activity [10] |
| --- | --- | --- | --- | --- | --- | --- | --- | --- | --- | --- | --- | --- | --- | --- | --- |
| O=c1c(O)c(-c2ccc(O)c(O)c2)oc2ccccc12 | inactive | inactive | inactive | Not Active | inactive | inactive | inactive | inactive | inactive | inactive | inactive | inactive | inactive |  | inactive |
| CN(C)c1ccc(-c2oc3ccccc3c(=O)c2O)cc1 | inactive | inactive | inactive | Not Active | inactive | inactive | inactive | inactive | inactive | inactive | inactive | inactive | inactive |  | inactive |
| COc1ccc(F)c(-c2oc3ccccc3c(=O)c2O)c1 | inactive | inactive | inactive |  | inactive | inactive | inactive | inactive | inactive | inactive | inactive | inactive | inactive | 253 | inactive |
| Fc1ccccc1C1C=Cc2ccccc2O1 (racemic) | inactive | inactive | inactive | Not Active | inactive | inactive | inactive | inactive | inactive | inactive | inactive | inactive | inactive |  | inactive |
| Clc1ccc(C2C=Cc3ccccc3O2)c(Cl)c1 (racemic) | inactive | inactive | inactive | Not Active | inactive | inactive | inactive | inactive | inactive | inactive | inactive | inactive | inactive |  | inactive |

Continued, in another order:

| Activity [1] | Activity [2] | Activity [3] | EC50 ([4]; hek293) | Activity [5] | Activity [6] | Activity [7] | Activity [8] | Activity [9] | Activity [11] | Activity [12] | Activity [13] | Activity [14] | EC50 ([4]; read-out: EC50) [µM] | Structure (SMILES) | Activity [10] |
| --- | --- | --- | --- | --- | --- | --- | --- | --- | --- | --- | --- | --- | --- | --- | --- |
| inactive | inactive | inactive | Not Active | inactive | inactive | inactive | inactive | inactive | inactive | inactive | inactive | inactive |  | O=c1c(O)c(-c2ccc(Cl)cc2Cl)oc2ccccc12 | inactive |
| inactive | inactive | inactive |  | inactive | inactive | inactive | inactive | inactive | inactive | inactive | inactive | inactive | 14 | O=c1c(O)c(-c2cc(Br)ccc2F)oc2ccccc12 | inactive |
| inactive | inactive | inactive | Not Active | inactive | inactive | inactive | inactive | inactive | inactive | inactive | inactive | inactive |  | O=c1c(O)c(-c2cccc(Cl)c2)oc2ccccc12 | inactive |
